In data set [1] the test system is Staphylococcus aureus. Kind of data set: Antimicrobial activity against methicillin-sensitive Staphylococcus aureus isolate 13-21 after 18 hrs by agar dilution assay. As to conditions: isolate 13-21, 18 h. The data set is classed as functional.
For data set [2], the system named is Staphylococcus saprophyticus. Kind of data set: Antimicrobial activity against Staphylococcus saprophyticus ATCC 15305 after 18 hrs by agar dilution assay. Type of data set: functional. The settings on record: ATCC 15305, 18 h. For orientation: In agar dilution, organisms are placed on agar that contains the substance at set levels.
The subject of data set [3] is Staphylococcus aureus. Kind of data set: Antimicrobial activity against methicillin-sensitive Staphylococcus aureus ATCC 29213 after 18 hrs by agar dilution assay. Type of data set: functional. As to conditions: ATCC 29213, 18 h.
The test system of data set [4] is Staphylococcus aureus. As to the kind of experiment: Antimicrobial activity against methicillin-resistant Staphylococcus aureus ATCC 33591 after 18 hrs by agar dilution assay. Type of data set: functional. The settings on record: ATCC 33591, 18 h. Summed up:
(§1)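 Drug-resistant S. aureus (MRSA/VISA) panel. It includes ATCC reference strains and clinical isolates from patients in Chinese hospitals. MIC was determined by standard methods and reported in μg/mL, with levofloxacin as the reference drug.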

In a further data set the test system is Staphylococcus hominis. As to the kind of experiment: Antimicrobial activity against Staphylococcus hominis ATCC 35982 after 18 hrs by agar dilution assay. Type of data set: functional. As to conditions: ATCC 35982, 18 h.
Data set [5] has as its system Staphylococcus aureus. As to the kind of experiment: Antimicrobial activity against vancomycin-intermediate Staphylococcus aureus ATCC 700699 after 18 hrs by agar dilution assay. Type of data set: functional. The settings on record: ATCC 700699, 18 h. Summed up:
(§2)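 MICs in μg/mL against drug-resistant S. aureus (MRSA/VISA) by standard methods, with levofloxacin as the reference drug. ATCC strains were used.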

Data set [6] relates to Staphylococcus aureus. As to the kind of experiment: Antimicrobial activity against methicillin-resistant Staphylococcus aureus isolate 13-18 after 18 hrs by agar dilution assay. The data set is classed as functional. The settings on record: isolate 13-18, 18 h. Summed up:
as §1

The nature of data set [7]: Stability in Sprague-Dawley rat blood assessed as parent compound remaining at […] after 420 mins by LC-MS/MS analysis. The data set is classed as ADME, tissue-based. The settings on record: read-out: Stability.
Data set [8] relates to Staphylococcus aureus. Kind of data set: Antimicrobial activity against methicillin-sensitive Staphylococcus aureus isolate 13-17 after 18 hrs by agar dilution assay. As to conditions: isolate 13-17, 18 h. The data set is classed as functional.
Data set [9] has as its system Staphylococcus aureus. As to the kind of experiment: Antimicrobial activity against methicillin-sensitive Staphylococcus aureus isolate 15 after 18 hrs by agar dilution assay. The data set is classed as functional. The settings on record: isolate 15, 18 h.
Data set [10] deals with Staphylococcus aureus. Kind of data set: Antimicrobial activity against methicillin-resistant Staphylococcus aureus isolate 12-3 after 18 hrs by agar dilution assay. Type of data set: functional. As to conditions: isolate 12-3, 18 h. Summed up: as §1
For data set [11], the system named is Staphylococcus epidermidis. As to the kind of experiment: Antimicrobial activity against methicillin-sensitive Staphylococcus epidermidis ATCC 12228 after 18 hrs by agar dilution assay. Type of data set: functional. As to conditions: ATCC 12228, 18 h.
In data set [12] the test system is Staphylococcus aureus. As to the kind of experiment: Antimicrobial activity against methicillin-resistant Staphylococcus aureus isolate 12-13 after 18 hrs by agar dilution assay. Type of data set: functional. As to conditions: isolate 12-13, 18 h. In outline:
as §1

In the next data set the test system is DNA. Kind of data set: Binding affinity to Escherichia coli DH5-alpha supercoiled pET-32a DNA assessed as conversion of closed circular form to open circular form of DNA at 61.5 to 492 ug/ml after 4 hrs by agarose gel electrophoresis. Type of data set: nucleic-acid assay. Summed up: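 Supercoiled pET-32a plasmid DNA was incubated with compound at increasing concentrations for 4 h at 37 °C under physiological conditions. DNA forms were resolved by agarose gel electrophoresis.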

Data set [13] in a line: Cytotoxicity against human A549 cells assessed as decrease in cell viability after 24 hrs by MTT assay. Type of data set: cell-based. Summed up: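 A549 cells were treated with compound at a series of concentrations for 24 h, and viability was read by MTT assay. Controls received 0.4% (v/v) DMSO. CC50 is given in μg/mL.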
(In general: Tetrazolium dyes change colour on reduction, which living cells bring about.)

The subject of data set [14] is Staphylococcus aureus. As to the kind of experiment: Antimicrobial activity against methicillin-resistant Staphylococcus aureus isolate 13-23 after 18 hrs by agar dilution assay. The settings on record: isolate 13-23, 18 h. Type of data set: functional. In outline: as §1
For data set [15], the system named is Staphylococcus aureus. Kind of data set: Antimicrobial activity against methicillin-resistant Staphylococcus aureus isolate 12-16 after 18 hrs by agar dilution assay. Type of data set: functional. As to conditions: isolate 12-16, 18 h. In outline: as §1
For data set [16], the system named is Staphylococcus aureus. As to the kind of experiment: Antimicrobial activity against methicillin-sensitive Staphylococcus aureus isolate 13-20 after 18 hrs by agar dilution assay. Type of data set: functional. As to conditions: isolate 13-20, 18 h.
For data set [17], the system named is Staphylococcus epidermidis. Kind of data set: Antimicrobial activity against methicillin-sensitive Staphylococcus epidermidis isolate 13-1 after 18 hrs by agar dilution assay. The data set is classed as functional. The settings on record: isolate 13-1, 18 h.
In data set [18] the test system is Staphylococcus aureus. Kind of data set: Antimicrobial activity against methicillin-sensitive Staphylococcus aureus isolate 13-19 after 18 hrs by agar dilution assay. Type of data set: functional. As to conditions: isolate 13-19, 18 h.
Data set [19] has as its system Staphylococcus aureus. Kind of data set: Antimicrobial activity against methicillin-resistant Staphylococcus aureus isolate 12-8 after 18 hrs by agar dilution assay. The data set is classed as functional. The settings on record: isolate 12-8, 18 h. Summed up:
as §1

For data set [20], the system named is Staphylococcus aureus. Kind of data set: Antimicrobial activity against methicillin-resistant Staphylococcus aureus ATCC-BAA-1708 after 18 hrs by agar dilution assay. The data set is classed as functional. The settings on record: ATCC-BAA-1708, 18 h. In outline:
as §1

Data set [21] has as its system Staphylococcus aureus. As to the kind of experiment: Antimicrobial activity against vancomycin-intermediate Staphylococcus aureus ATCC 700698 after 18 hrs by agar dilution assay. As to conditions: ATCC 700698, 18 h. The data set is classed as functional. Summed up:
as §2

Structures are written as SMILES. Activity calls are given as the source filed them. The rule behind the calls is not given here. Where only a bound is given, the exact number is not on record here.

The term MIC denotes the lowest concentration found to suppress growth. Read a low MIC as a more susceptible organism. For orientation: CC50 means the concentration at which the toxic effect on the cells reaches its halfway point. Take `COc1ccc2c(c[n+]3c4c2ccc2c5c(cc(c24)CC3)OCO5)c1NC(=O)c1csnn1.[Cl-]`: the MIC in the data set with Staphylococcus aureus [1] was found to be 2 mg/L; in [2] it was 4 mg/L; in the data set with Staphylococcus aureus [3] it was 2 mg/L; in the data set on Staphylococcus aureus [4], 2 mg/L; in the data set on Staphylococcus hominis, 2 mg/L; against Staphylococcus aureus [5], 8 mg/L. Moreover, the MIC is 2 mg/L against Staphylococcus aureus [6]; 2 mg/L in the data set on Staphylococcus aureus [8]; 4 mg/L against Staphylococcus aureus [9]; 2 mg/L against Staphylococcus aureus [10]; 4 mg/L in data set [11]; 4 mg/L against Staphylococcus aureus [12]. The MIC (against Staphylococcus aureus [14]; against Staphylococcus aureus [15]; against Staphylococcus aureus [16]; in [17]; in the data set with Staphylococcus aureus [18]; in the data set on Staphylococcus aureus [19]) was 2 mg/L each time. For the same compound, the MIC against Staphylococcus aureus [20] is 2 mg/L; against Staphylococcus aureus [21], 16 mg/L. Moreover, in [7], the remaining at 7 h is 57.2%. Besides, in the data set with DNA, the result was Active. For the same compound, in data set [13], the CC50 at 24 h turned out to be 16.1 mg/L.
As to `COc1ccc2c(c[n+]3c4c2ccc2c5c(cc(c24)CC3)OCO5)c1OC(C)=O.[Cl-]`, the MIC in the data set with Staphylococcus aureus [1] was determined as 4 mg/L; in data set [2], 4 mg/L; against Staphylococcus aureus [3], 1 mg/L; in the data set on Staphylococcus aureus [4], 4 mg/L; in the data set with Staphylococcus hominis it was 2 mg/L; in the data set on Staphylococcus aureus [5] it was 32 mg/L. Further, the MIC in the data set on Staphylococcus aureus [6] was 1 mg/L; against Staphylococcus aureus [8], 1 mg/L; in the data set on Staphylococcus aureus [9], 2 mg/L; with Staphylococcus aureus [10], 4 mg/L; in data set [11], 1 mg/L; with Staphylococcus aureus [12], 4 mg/L. In addition, the MIC against Staphylococcus aureus [14] was 2 mg/L; in the data set on Staphylococcus aureus [15] it was 2 mg/L; with Staphylococcus aureus [16], 2 mg/L; in [17], 2 mg/L; with Staphylococcus aureus [18] it was 8 mg/L; with Staphylococcus aureus [19] it was 8 mg/L. Moreover, the MIC in the data set with Staphylococcus aureus [20] was 8 mg/L; against Staphylococcus aureus [21], 16 mg/L. The CC50 at 24 h in [13] is greater than 33.6 mg/L.
Take `COc1ccc2c(c[n+]3c4c2ccc2c5c(cc(c24)CC3)OCO5)c1OCC(=O)C12CC3CC(CC(C3)C1)C2.[Br-]`: the MIC was found to be 2 mg/L against Staphylococcus aureus [1]; 2 mg/L in data set [2]; 4 mg/L in the data set on Staphylococcus aureus [3]; 2 mg/L in the data set with Staphylococcus aureus [4]; 2 mg/L in the data set on Staphylococcus hominis; 8 mg/L in the data set with Staphylococcus aureus [5]. For the same compound, the MIC against Staphylococcus aureus [6] was found to be 4 mg/L; against Staphylococcus aureus [8] it was 2 mg/L; against Staphylococcus aureus [9], 2 mg/L; in the data set on Staphylococcus aureus [10], 4 mg/L; in [11], 2 mg/L; against Staphylococcus aureus [12] it was 4 mg/L. The MIC against Staphylococcus aureus [14] came to 2 mg/L; in the data set on Staphylococcus aureus [15], 2 mg/L; in the data set on Staphylococcus aureus [16], 4 mg/L; in data set [17] it was 2 mg/L; against Staphylococcus aureus [18], 4 mg/L; in the data set with Staphylococcus aureus [19] it was 4 mg/L. Moreover, the minimum inhibitory concentration (MIC) in the data set with Staphylococcus aureus [20] was determined as 4 mg/L; in the data set with Staphylococcus aureus [21] it was 8 mg/L. For the same compound, the remaining at 7 h in data set [7] stood at 58%. For the same compound, the cytotoxic concentration (CC50) at 24 h in data set [13] is 2 mg/L.

(Values after ChEMBL document CHEMBL4145598, “Discovery and Development of 8-Substituted Cycloberberine Derivatives as Novel Antibacterial Agents against MRSA” (ACS Med Chem Lett, 2018).)
